Data from ChEMBL document CHEMBL1921762, “Investigating the antimalarial action of 1,2,4-trioxolanes with fluorescent chemical probes” (J Med Chem, 2011).
pIC50, pKi: −log10 of the molar value. One block for each molecule: values may come before it. The source made the active and inactive calls. The rule behind the calls is not given here.

Columns and labels:
[1] = Drug uptake in Plasmodium falciparum assessed as accumulation in nuclear lipid bodies at 500 nM; type: ADME; conditions: 0.5 µM, in the assay text read “neutral lipid bodies” for “nuclear lipid bodies”
Outline: (§1)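 Mixed-stage P. falciparum cultures (strains FCB and 7G8, grown in human A+ or AB+ erythrocytes at 37 °C in supplemented RPMI 1640 under 90% N2/5% O2/5% CO2) were exposed to 500 nM probe for 10 min in RPMI at 37 °C. Cells were washed twice with PBS, viewed directly or after 0.2% saponin release, and imaged by 100X oil-immersion epifluorescence with phase contrast.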

[2] = Drug uptake in Plasmodium falciparum assessed as accumulation in membranous structures at 500 nM; type: ADME; conditions: 0.5 µM; outline: as §1
Plasmodium falciparum [3] = test: Antimalarial activity against Plasmodium falciparum FCB infected in human A-positive type erythrocytes after 72 hrs by SYBR Green I assay
Plasmodium falciparum [4] = test: Induction of peroxidation of Plasmodium falciparum membrane-incorporated BODIPY at 250 nM after 2.5 hrs by fluorescence microscopic analysis; type: functional, organism-based
Outline: (§2)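 Cultures at each asexual stage were exposed at 37 °C for 2.5 h to 250 nM compound or 0.01% MeOH vehicle, then to 40 nM BODIPY 581/591 C11 for a further 30 min. Trophozoites were saponin-released; ring and segmenter stages were imaged in erythrocytes. Peroxidation was read as a red-to-yellow/green fluorescence shift by microscopy.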

Plasmodium falciparum [5] = test: Induction of peroxidation of Plasmodium falciparum membrane-incorporated BODIPY at ring stage at 250 nM after 2.5 hrs by fluorescence microscopic analysis; type: functional, organism-based; outline: as §2
Plasmodium falciparum [6] = test: Induction of peroxidation of Plasmodium falciparum membrane-incorporated BODIPY at trophozoite stage at 250 nM after 2.5 hrs by fluorescence microscopic analysis; type: functional, organism-based; outline: as §2
Plasmodium falciparum [7] = test: Induction of peroxidation of Plasmodium falciparum membrane-incorporated BODIPY at asexual stage at 250 nM after 2.5 hrs by fluorescence microscopic analysis; type: functional, organism-based; outline: as §2
[8] = Drug uptake in Plasmodium falciparum assessed as accumulation in small spherical structures in digestive vacuole at 500 nM; type: ADME; conditions: 0.5 µM
Outline: (§3)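 Mixed-stage P. falciparum cultures were exposed to 500 nM fluorescent probe for 10 min in RPMI at 37 °C. They were washed twice with PBS, viewed directly or after 0.2% saponin release, and imaged live by epifluorescence at 100X oil immersion, with phase contrast overlay.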

[9] = Drug uptake in Plasmodium falciparum […] lipid bodies assessed decrease in fluorescence at 500 nM pretreated with 500 nM unlabeled compound; type: ADME; conditions: 0.5 µM
Outline: (§4)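 Mid- to late trophozoite cultures were pre-treated for 10 min at 37 °C with 500 nM unlabeled trioxolane or 0.01% MeOH vehicle in warm complete medium. Medium was then replaced with 500 nM fluorescent trioxolane for 10 min. Cells were washed, saponin-released and examined by fluorescence microscopy. Labeled NLB were counted in ~10 random fields (~300 parasites per group) and normalised to parasite number. Results are % decrease versus MeOH, from 3 experiments with t test.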

[10] = Drug uptake in Plasmodium falciparum assessed as accumulation in […] lipid bodies at 500 nM in presence of methanol; type: ADME; conditions: 0.5 µM; outline: as §4
[11] = Drug uptake in Plasmodium falciparum assessed as cytoplasmic accumulation at 500 nM; type: ADME, Cytoplasm; conditions: 0.5 µM; outline: as §3
Plasmodium falciparum [12] = test: Drug uptake in Plasmodium falciparum assessed as subcellular localization at 500 nM; type: ADME, organism-based; conditions: 0.5 µM; outline: as §3
[13] = Binding affinity to Plasmodium falciparum calcium-transporting ATPase
Plasmodium falciparum [14] = test: Antimalarial activity against Plasmodium falciparum K1 infected in human A-positive type erythrocytes after 72 hrs by SYBR Green I assay; conditions: K1, 72 h

Drug uptake [1]: Not Active
Drug uptake [2]: Not Active
pIC50 (Plasmodium falciparum [3]): 4.60
SMILES: CN(C)c1cccc2c(S(=O)(=O)OC34CC5CC(C3)C3(OCC6(CCCCC6)O3)C(C5)C4)cccc12 (mixture of isomers)

SMILES: CC(C)(C)OC(=O)NCCCNC1CCC2(CC1)OOC1(O2)C2CC3CC(C2)CC1C3 (mixture of isomers)
Activity (Plasmodium falciparum [4]): Active
Activity (Plasmodium falciparum [5]): Active
Activity (Plasmodium falciparum [6]): Active
Activity (Plasmodium falciparum [7]): Active
pIC50 (Plasmodium falciparum [3]): 7.90

SMILES: CN(C)c1cccc2c(S(=O)(=O)OC34CC5CC(C3)C3(OOC6(CCCCC6)O3)C(C5)C4)cccc12 (mixture of isomers)
Drug uptake [8]: Active
Drug uptake [9]: Not Active
Drug uptake [10]: Active
pIC50 (Plasmodium falciparum [3]): 7.75

SMILES: C[C@@H]1CC[C@H]2[C@@H](C)C(=O)O[C@@H]3O[C@@]4(C)CC[C@@H]1[C@]32OO4 [ARTEMISININ]
pIC50 (Plasmodium falciparum [3]): 8.10

SMILES: CN(C)c1cccc2c(S(=O)(=O)NCCCNC3CCC4(CC3)OOC3(O4)C4CC5CC(C4)CC3C5)cccc12 (mixture of isomers)
Drug uptake [11]: Active
Drug uptake (Plasmodium falciparum [12]): Not Active
pIC50 (Plasmodium falciparum [3]): 7.84

SMILES: CC(C)(N)CNC(=O)C[C@H]1CC[C@]2(CC1)OO[C@]1(O2)C2CC3CC(C2)CC1C3 [OZ277]
pKi [13]: 5.10
pIC50 (Plasmodium falciparum [14]): 8.60
